According to ChEMBL document CHEMBL1255404, “Spread of OXA-48-encoding plasmid in Turkey and beyond” (2010):
Converted amounts (≈) assume the structure as drawn.

Assays:
Assay type in all cases: functional
Escherichia coli [1] = experiment: Antimicrobial activity against Escherichia coli isolate J53 harboring pBEL containing beta-lactamase OXA-48 located within transposon Tn1999.2 by Etest method
Summary of the method: (§1)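 β-Lactam MICs read with Etest strips. Strains are E. coli J53 recipient and J53 transconjugants carrying OXA-48-positive plasmids recovered from clinical enterobacterial isolates.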

Escherichia coli [2] = experiment: Antimicrobial activity against Escherichia coli isolate J53 harboring pBb containing beta-lactamase OXA-48 located within transposon Tn1999.2 by Etest method; summary of the method: as §1
Escherichia coli [3] = experiment: Antimicrobial activity against Escherichia coli isolate J53 harboring pE containing beta-lactamase OXA-48 located within transposon Tn1999.2 by Etest method; summary of the method: as §1
Escherichia coli [4] = experiment: Antimicrobial activity against Escherichia coli isolate J53 harboring pEcA containing beta-lactamase OXA-48 located within transposon Tn1999.2 by Etest method; summary of the method: as §1
Escherichia coli [5] = experiment: Antimicrobial activity against Escherichia coli isolate J53 harboring pI-1 containing beta-lactamase OXA-48 located within transposon Tn1999.2 by Etest method in presence of beta-lactamase inhibitor clavulanic acid; summary of the method: as §1
Escherichia coli [6] = experiment: Antimicrobial activity against Escherichia coli isolate J53 harboring p6A containing beta-lactamase OXA-48 located within transposon Tn1999 by Etest method; summary of the method: as §1
Escherichia coli [7] = experiment: Antimicrobial activity against Escherichia coli isolate J53 harboring pCF containing beta-lactamase OXA-48 located within transposon Tn1999 by Etest method in presence of beta-lactamase inhibitor clavulanic acid; summary of the method: as §1
Klebsiella pneumoniae [8] = experiment: Antimicrobial activity against Klebsiella pneumoniae isolate Kp4A expressing beta-lactamase OXA-48 and CTX-M-15 by Etest method
Escherichia coli [9] = experiment: Antimicrobial activity against Escherichia coli isolate J53 harboring p4A containing beta-lactamase OXA-48 located within transposon Tn1999 by Etest method; summary of the method: as §1
Klebsiella pneumoniae [10] = experiment: Antimicrobial activity against Klebsiella pneumoniae isolate Kp11978 expressing beta-lactamase OXA-48, SHV-2a and TEM-1 by Etest method in presence of beta-lactamase inhibitor clavulanic acid
Summary of the method: (§2)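 MICs of β-lactams read from Etest strips. The test organisms are carbapenem-resistant, OXA-48-positive clinical Enterobacteriaceae isolates recovered from Turkey, Lebanon, Egypt, France and Belgium.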

Escherichia coli [11] = experiment: Antimicrobial activity against Escherichia coli isolate J53 harboring p5A containing beta-lactamase OXA-48 located within transposon Tn1999 by Etest method in presence of beta-lactamase inhibitor clavulanic acid; summary of the method: as §1
Escherichia coli [12] = experiment: Antimicrobial activity against Escherichia coli isolate J53 harboring pBEL containing beta-lactamase OXA-48 located within transposon Tn1999.2 by Etest method in presence of beta-lactamase inhibitor clavulanic acid; summary of the method: as §1
Klebsiella pneumoniae [13] = experiment: Antimicrobial activity against Klebsiella pneumoniae isolate Kp5A expressing beta-lactamase OXA-48 and SHV-5 by Etest method in presence of beta-lactamase inhibitor clavulanic acid; summary of the method: as §2
Klebsiella pneumoniae [14] = experiment: Antimicrobial activity against Klebsiella pneumoniae isolate KpB expressing OXA-48 and CTX-M-15 by Etest method in presence of beta-lactamase inhibitor clavulanic acid; summary of the method: as §2
Escherichia coli [15] = experiment: Antimicrobial activity against Escherichia coli isolate J53 by Etest method; summary of the method: as §1
Escherichia coli [16] = experiment: Antimicrobial activity against Escherichia coli isolate J53 harboring p6A containing beta-lactamase OXA-48 located within transposon Tn1999 by Etest method in presence of beta-lactamase inhibitor clavulanic acid; summary of the method: as §1
Klebsiella pneumoniae [17] = experiment: Antimicrobial activity against Klebsiella pneumoniae isolate KpI-1 expressing beta-lactamase OXA-48 and CTX-M-15 by Etest method
Escherichia coli [18] = experiment: Antimicrobial activity against Escherichia coli isolate TOP10 harboring pBIC containing beta-lactamase OXA-48 located within transposon Tn1999.2 by Etest method in presence of beta-lactamase inhibitor clavulanic acid
Summary of the method: (§3)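 β-Lactam MICs read with Etest strips. Strains are E. coli TOP10 host and TOP10 transformants made with plasmid DNA extract when conjugation failed. Transformants were selected on LB agar with ticarcillin 50 μg/ml.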

Escherichia coli [19] = experiment: Antimicrobial activity against Escherichia coli isolate TOP10 harboring pPR containing beta-lactamase and TEM-101 by Etest method in presence of beta-lactamase inhibitor clavulanic acid; summary of the method: as §3
Klebsiella pneumoniae [20] = experiment: Antimicrobial activity against Klebsiella pneumoniae isolate Kp6A expressing beta-lactamase OXA-48 and TEM-150 by Etest method in presence of beta-lactamase inhibitor clavulanic acid; summary of the method: as §2
Citrobacter freundii [21] = experiment: Antimicrobial activity against Citrobacter freundii isolate expressing beta-lactamase OXA-48 by Etest method
Escherichia coli [22] = experiment: Antimicrobial activity against Escherichia coli isolate J53 harboring pI-2 containing beta-lactamase OXA-48 located within transposon Tn1999.2 by Etest method in presence of beta-lactamase inhibitor clavulanic acid; summary of the method: as §1
Escherichia coli [23] = experiment: Antimicrobial activity against Escherichia coli isolate TOP10 harboring pBIC containing beta-lactamase OXA-48 located within transposon Tn1999.2 by Etest method; summary of the method: as §3
Escherichia coli [24] = experiment: Antimicrobial activity against Escherichia coli isolate J53 harboring pBb containing beta-lactamase OXA-48 located within transposon Tn1999.2 by Etest method in presence of beta-lactamase inhibitor clavulanic acid; summary of the method: as §1
Klebsiella pneumoniae [25] = experiment: Antimicrobial activity against Klebsiella pneumoniae isolate Kp11978 expressing beta-lactamase OXA-48, SHV-2a and TEM-1 by Etest method
Citrobacter freundii [26] = experiment: Antimicrobial activity against Citrobacter freundii isolate expressing beta-lactamase OXA-48 by Etest method in presence of beta-lactamase inhibitor clavulanic acid; summary of the method: as §2
Klebsiella pneumoniae [27] = experiment: Antimicrobial activity against Klebsiella pneumoniae isolate Kp3A expressing beta-lactamase OXA-48 by Etest method in presence of beta-lactamase inhibitor clavulanic acid; summary of the method: as §2
Escherichia coli [28] = experiment: Antimicrobial activity against Escherichia coli isolate J53 harboring pL containing beta-lactamase OXA-48 located within transposon Tn1999.2 by Etest method; summary of the method: as §1
Klebsiella pneumoniae [29] = experiment: Antimicrobial activity against Klebsiella pneumoniae isolate Kp7A expressing beta-lactamase OXA-48 by Etest method in presence of beta-lactamase inhibitor clavulanic acid; summary of the method: as §2
Klebsiella pneumoniae [30] = experiment: Antimicrobial activity against Klebsiella pneumoniae isolate Kp7A expressing beta-lactamase OXA-48 by Etest method; summary of the method: as §2
Klebsiella pneumoniae [31] = experiment: Antimicrobial activity against Klebsiella pneumoniae isolate KpE expressing beta-lactamase OXA-48 and CTX-M-15 by Etest method
Klebsiella pneumoniae [32] = experiment: Antimicrobial activity against Klebsiella pneumoniae isolate KpI-2 expressing beta-lactamase OXA-48 and CTX-M-15 by Etest method in presence of beta-lactamase inhibitor clavulanic acid; summary of the method: as §2
Escherichia coli [33] = experiment: Antimicrobial activity against Escherichia coli isolate J53 harboring p7A containing beta-lactamase OXA-48 located within transposon Tn1999 by Etest method; summary of the method: as §1
Klebsiella pneumoniae [34] = experiment: Antimicrobial activity against Klebsiella pneumoniae isolate KpE expressing beta-lactamase OXA-48 and CTX-M-15 by Etest method in presence of beta-lactamase inhibitor clavulanic acid; summary of the method: as §2
Klebsiella pneumoniae [35] = experiment: Antimicrobial activity against Klebsiella pneumoniae isolate KpBIC expressing beta-lactamase OXA-48 by Etest method; summary of the method: as §2
Escherichia coli [36] = experiment: Antimicrobial activity against Escherichia coli isolate A expressing beta-lactamase OXA-48 and TEM-150 by Etest method in presence of beta-lactamase inhibitor clavulanic acid; summary of the method: as §2

Row | Structure (SMILES) | MIC (Escherichia coli [1]) [µg/mL] | MIC (Escherichia coli [2]) [µg/mL] | MIC (Escherichia coli [3]) [µg/mL] | MIC (Escherichia coli [4]) [µg/mL] | MIC (Escherichia coli [5]) [µg/mL] | MIC (Escherichia coli [6]) [µg/mL] | MIC (Escherichia coli [7]) [µg/mL] | MIC (Klebsiella pneumoniae [8]) [µg/mL] | MIC (Escherichia coli [9]) [µg/mL] | MIC (Klebsiella pneumoniae [10]) [µg/mL] | MIC (Escherichia coli [11]) [µg/mL] | MIC (Escherichia coli [12]) [µg/mL] | MIC (Klebsiella pneumoniae [13]) [µg/mL] | MIC (Klebsiella pneumoniae [14]) [µg/mL] | MIC (Escherichia coli [15]) [µg/mL] | MIC (Escherichia coli [16]) [µg/mL] | MIC (Klebsiella pneumoniae [17]) [µg/mL] | MIC (Escherichia coli [18]) [µg/mL] | MIC (Escherichia coli [19]) [µg/mL] | MIC (Klebsiella pneumoniae [20]) [µg/mL] | other results
1 | CC1(C)S[C@@H]2[C@H](NC(=O)[C@H](C(=O)O)c3ccsc3)C(=O)N2[C@H]1C(=O)O [TICARCILLIN] | > 256 | > 512 | > 512 | > 256 | > 512 | > 512 | > 512 | > 512 | > 512 | > 512 | > 512 | > 256 | > 512 | > 512 | 2 (≈ 5.2 µM) | > 512 | > 512 | > 512 | > 256 | > 512 | MIC (Citrobacter freundii [21]): > 512 µg/mL; MIC (Escherichia coli [22]): > 512 µg/mL; MIC (Escherichia coli [23]): > 512 µg/mL; MIC (Escherichia coli [24]): > 512 µg/mL; MIC (Klebsiella pneumoniae [25]): > 512 µg/mL; MIC (Citrobacter freundii [26]): > 512 µg/mL; MIC (Klebsiella pneumoniae [27]): > 512 µg/mL; MIC (Escherichia coli [28]): > 256 µg/mL; MIC (Klebsiella pneumoniae [29]): > 512 µg/mL; MIC (Klebsiella pneumoniae [30]): > 512 µg/mL; MIC (Klebsiella pneumoniae [31]): > 512 µg/mL; MIC (Klebsiella pneumoniae [32]): > 512 µg/mL; MIC (Escherichia coli [33]): > 512 µg/mL; MIC (Klebsiella pneumoniae [34]): > 512 µg/mL; MIC (Klebsiella pneumoniae [35]): > 512 µg/mL; MIC (Escherichia coli [36]): > 256 µg/mL
2 | CC1(C)S[C@@H]2[C@H](NC(=O)[C@H](N)c3ccc(O)cc3)C(=O)N2[C@H]1C(=O)O [AMOXICILLIN] | > 256 | > 512 | > 512 | > 256 | > 512 | > 512 | > 512 | > 512 | > 512 | > 512 | > 512 | > 256 | > 512 | > 512 | 4 (≈ 10.9 µM) | > 512 | > 512 | > 512 | > 256 | > 512 | MIC (Citrobacter freundii [21]): > 512 µg/mL; MIC (Escherichia coli [22]): > 512 µg/mL; MIC (Escherichia coli [23]): > 512 µg/mL; MIC (Escherichia coli [24]): > 512 µg/mL; MIC (Klebsiella pneumoniae [25]): > 512 µg/mL; MIC (Citrobacter freundii [26]): > 512 µg/mL; MIC (Klebsiella pneumoniae [27]): > 512 µg/mL; MIC (Escherichia coli [28]): > 256 µg/mL; MIC (Klebsiella pneumoniae [29]): > 512 µg/mL; MIC (Klebsiella pneumoniae [30]): > 512 µg/mL; MIC (Klebsiella pneumoniae [31]): > 512 µg/mL; MIC (Klebsiella pneumoniae [32]): > 512 µg/mL; MIC (Escherichia coli [33]): > 512 µg/mL; MIC (Klebsiella pneumoniae [34]): > 512 µg/mL; MIC (Klebsiella pneumoniae [35]): > 512 µg/mL; MIC (Escherichia coli [36]): > 256 µg/mL
